High-throughput results: PubChem, Johns Hopkins Ion Channel Center
In the library only some 3.5% were active in any assay of this set; here they are far more common.
RGS4 block: inhibitors of human RGS4. 310,000 tested, 0.45% active. B-score at 10 µM. HEK293 M3R/RGS4 inducible, Fluo-4 calcium flux; hits give high values; triggered by carbachol at its EC20;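 active means B-score, a plate-corrected calcium signal, over three deviations above library mean, with baseline fluorescence within five deviations of library mean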;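 further: RGS4 expression induced by doxycycline in cells with stable M3 receptor; B-score is computed from the integrated fluorescence ratio over baseline after carbachol; higher B-score means a larger calcium signal and so more RGS4 inhibition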
MrgX1 antagonist: antagonists of human MrgX1 receptor | Q96LB2 | B-score at 10 µM | 310,000 tested, 1.3% active | MRGX1-HEK293 calcium flux, Fluo-4, BAM8-22 antagonism; hits give low values | AID 588676;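 active means calcium-response B-score plate-corrected more than 3 library SD below zero, starting fluorescence within 5 deviations, no agonist response on first addition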;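 further: peak minus trough fluorescence over baseline after final BAM8-22 challenge near maximal dose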
Target sequence (Q96LB2 whole entry, looked up): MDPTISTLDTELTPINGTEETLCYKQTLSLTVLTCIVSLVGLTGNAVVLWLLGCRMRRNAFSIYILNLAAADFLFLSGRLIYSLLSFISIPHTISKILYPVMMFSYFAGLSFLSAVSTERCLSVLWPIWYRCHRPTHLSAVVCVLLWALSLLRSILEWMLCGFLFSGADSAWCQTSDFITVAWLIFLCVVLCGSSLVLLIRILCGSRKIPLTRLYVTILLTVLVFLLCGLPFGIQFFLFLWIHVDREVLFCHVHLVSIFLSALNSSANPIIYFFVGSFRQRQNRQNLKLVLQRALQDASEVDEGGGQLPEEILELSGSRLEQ
MrgX1 PAM: human MrgX1 positive allosteric modulation, primary screen; Q96LB2; MrgX1-HEK293, Fluo-4 calcium flux, FDSS; hits give high values; B-score at 10 µM; 310,000 tested, 0.63% active;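 active means plate-corrected calcium response at least 3 library SD above typical, normal starting fluorescence, not activating the receptor alone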;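 further: compound read alongside a low EC10 to EC30 dose of BAM8-22 agonist; peak minus trough fluorescence over baseline measured at the second addition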
RGS4 pot: RGS4 potentiation or activation. HEK293 M3R/inducible RGS4, carbachol calcium flux Fluo4; hits give low values. B-score at 10 µM. 310,000 tested, 0.92% active. AID 463111;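 active means B-score of the integrated calcium signal more than 4 SD below the library mean, with starting fluorescence not abnormally high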;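 further: negative B-score means reduced calcium response which marks RGS4 activation or potentiation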
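Material: Inducible-RGS4 HEK293 cells carrying M3 receptor; also added: carbachol at ECmax as muscarinic agonist stimulus; incubation: compound preincubation 20 min at room temperature before agonist; signal: Fluo4-AM (2 µM) calcium-flux fluorescence, kinetic read; measure: integrated calcium ratio converted to B score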
MrgX1 ag: human MrgX1 receptor agonism, primary screen | Q96LB2 | B-score at 10 µM | 310,000 tested, 0.44% active | MrgX1-HEK293 cells, Fluo-4 calcium fluorescence, agonist mode; hits give high values;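 active means calcium response B-score plate-corrected fluorescence ratio at least 3 library SD, with starting fluorescence B-score inside 5 SD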
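Test system: Stable human MrgX1 HEK293 cell line | Schedule: Overnight plating before 1 h dye loading | Read-out basis: Baseline-normalised fluorescence change ratio, B-scored | Detection: Kinetic calcium dye fluorescence, Fluo-4 NW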
MrgX1 ant reconf: reconfirmed antagonist of human MrgX1 receptor signaling. shares compounds with MrgX1 antagonist. MrgX1-HEK293, BAM8-22 calcium flux, Fluo-4; hits give low values. remaining BAM8-22 calcium response % of control (hits give low values), % at 10 µM. 2,300 tested, 19% active. AID 602420;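 active means remaining agonist calcium response no higher than 100% minus 3 SD of agonist-only control wells, with starting fluorescence near control levels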;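 further: agonist BAM8-22 given at a near maximal EC90 to ECmax level; peak minus minimum fluorescence divided by baseline after agonist addition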
HEK293 Ca flux: activity in parental HEK293 cells lacking MrgX1; shares compounds with MrgX1 antagonist; Fluo-4 calcium fluorescence, FDSS; fluorescence ratio F(max-min)/F0 at 10 µM; 4,000 tested, 2% active;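 active means duplicate-averaged calcium fluorescence ratio at least three times the standard deviation of buffer wells, a nonspecific response in parental cells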
HEK293 Ca counter: counter-screen for MrgX1 allosteric activators: effect in parental HEK293 cells. shares compounds with MrgX1 antagonist. parental HEK293 calcium flux, Fluo-4 fluorescence ratio; hits give high values. fluorescence ratio F(max-min)/F0 at 10 µM. 4,000 tested, 0.4% active;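 active means calcium fluorescence ratio, averaged over duplicates, at least 3 SD of the buffer-well ratio, meaning a nonspecific response in receptor-free cells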;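 further: untransfected parental HEK293 lacking MrgX1 used as counterscreen for MrgX1 allosteric activators; fluorescence change taken during the second addition on a kinetic imager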
HEK293 Ca cntr2: counter-screen for MrgX1 activators: effect in parental HEK293 cells | AID 624115 | fluorescence ratio F(max-min)/F0 at 10 µM | 4,000 tested, 8.7% active | Fluo-4 calcium fluorescence (FDSS); hits give high values | shares compounds with MrgX1 antagonist;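 active means calcium fluorescence ratio at least three times the spread of buffer wells, meaning a non-specific response in parental cells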
* hit, by the source's call; i = inactive; / = no result shown.

SMILES	RGS4 block	MrgX1 antagonist	MrgX1 PAM	RGS4 pot	MrgX1 ag	MrgX1 ant reconf	HEK293 Ca flux	HEK293 Ca counter	HEK293 Ca cntr2
COc1ccc(/C=C2/C(=O)ON=C2C)cc1Cl	i	i	i	i	i	/	/	/	/
COc1ccc(C(=O)CC(=O)C(=O)Nc2ccc(OC)c(Cl)c2)cc1	i	-5.1*	i	i	i	i	i	i	i
Cc1[nH]c2ccccc2c1C(=O)CN1CCC(C(N)=O)(N2CCCCC2)CC1	i	-5.8*	i	i	i	i	i	i	i
C=CCSc1nnc(NC(=O)c2cccc(S(=O)(=O)N(C)c3ccccc3)c2)s1	i	i	i	i	i	/	/	/	/
CN(CCCNC(=O)c1cc2c(=O)[nH]c3ccccc3c2n1C)Cc1ccccc1	i	-5.7*	i	i	i	i	i	i	i
O=S(=O)(Nc1nc(-c2ccccc2)cs1)c1cccc(C(F)(F)F)c1	i	-7.4*	i	i	i	i	i	i	i
O=[N+]([O-])c1cc([N+](=O)[O-])c(Oc2c(Cl)cccc2Cl)cc1NN1CCCCC1	i	i	i	i	i	/	/	/	/
COc1ccccc1NS(=O)(=O)c1cc(NC(=O)C(C)(C)C)ccc1N1CCOCC1	i	-4.6*	i	i	i	82%*	i	i	i
COc1ccc(C(=O)NC(C)c2ccc(-n3ccnc3)cc2)c(OC)c1 (stereo not given)	i	-10*	i	i	i	i	i	i	i
Cc1ccccc1N(C(=O)Cc1c[nH]c2ccccc12)C(C(=O)NC1CCCCC1)c1ccco1 (stereo not given)	i	-16*	i	i	i	i	i	i	i
NC(=O)c1cc2c3ccccc3ccn2c1-c1ccccc1	i	-5.7*	i	i	i	i	i	i	i
O=C1Nc2ccccc2/C1=C\C(=O)c1ccccc1	i	i	i	i	i	/	/	/	/
COc1ccc(CC(=O)OCC(=O)Nc2ncc(Cl)cc2Cl)cc1	i	-4.7*	i	i	i	i	i	i	i
Cc1nnc(NC(=O)C(C)Sc2nnc(-c3ccco3)n2C(C)C)s1 (stereo not given)	i	i	i	i	i	/	/	/	/
Nc1nonc1-c1nc2ccccc2n1CC(=O)N1CCCCC1	i	-5.4*	i	i	i	i	i	i	i
CCSc1nsc(NC(=O)Nc2cccc(F)c2)n1	i	-7.4*	i	i	i	78%*	i	i	i
COc1ccc(NC(=O)Cn2nc(C(=O)O)c3ccccc3c2=O)cc1OC	i	i	i	i	i	/	/	/	/
Cc1ccc(C(=O)Nc2nc3ccccc3n3nnnc23)cc1	i	-11*	i	i	i	84%*	i	i	i
OCCNc1ncnc2c1c(-c1ccccc1)c(-c1ccccc1)n2Cc1ccco1	i	i	i	i	i	/	/	/	/
CC(=O)Nc1ccc(Nc2nc(C)c([N+](=O)[O-])c(Nc3ccc(NC(C)=O)cc3)n2)cc1	i	-22*	i	i	i	82%*	i	i	i
CC(C)c1ccc(CNC(=O)C2CCCN2S(=O)(=O)c2ccccc2)cc1 (stereo not given)	i	i	i	i	i	/	/	/	/
COc1cccc(CN2CC(C(=O)NCC3CCOCC3)CCC2=O)c1 (stereo not given)	i	i	i	i	i	/	/	/	/
CCc1ccc([C@@H]2CC=C(C(=O)O)[C@H](c3ccc(Cl)cc3)N2S(=O)(=O)c2ccc(C)cc2)cc1	/	i	i	/	i	/	/	/	/
CCn1c(=O)c2sccc2n(Cc2cccc(C)c2)c1=O	i	i	i	i	i	/	/	/	/
